In article PMC8163102 (Angewandte Chemie (International ed. in English), 2020):

How the values were obtained:
[1] = test system: 4T1 murine breast cancer lysates; test: Cleavage of ACC peptide substrates in tumor lysate; assay type: biochemical, mouse; settings: E64 10 μM preincubation, 4T1 lysate, acidic pH; Fig. 1D
Outline: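 ACC-reporter peptide substrates were added to 4T1 murine breast cancer lysate at acidic pH, with or without prior preincubation with the cysteine cathepsin inhibitor E64 (10 μM). Cleavage velocity was plotted as mean ± SD, n=3.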

[2] = test system: immortalized macrophages; test: Probe activation in cells by flow cytometry; assay type: cell-based; settings: E64d pretreatment; Fig. S4

Row | Structure (SMILES) | Effect of preincubation with the inhibitor on cleavage of ACC substrates 1-3 [1] | Effect of inhibitor pretreatment on labelling of cells by probe 5 [2]
1 | CC(C)C[C@H](NC(=O)[C@H]1O[C@@H]1C(=O)O)C(=O)NCCCCN=C(N)N [E64] | fully abrogated cleavage | –
2 | CCOC(=O)[C@H]1O[C@@H]1C(=O)N[C@@H](CC(C)C)C(=O)NCCC(C)C [E64d] | – | strongly diminished labelling
